NALP3 yeast inh: NALP3 inhibition in yeast; actives 0.39% (n = 330,000); Yeast reconstituted NLRP3/ASC/caspase-1, beta-gal luminescence, 24 h; AID 2825; inhibition, % at 10 µM;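 active = inhibition of 50% or more; inactive = inhibition below 50%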;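 also: plate controls were induced DMSO wells for no effect and uninduced yeast grown without galactose for full effect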
ATG4B inhibitor: inhibitors of human ATG4B cysteine protease; ATG4B cleavage of LC3-PLA2, NBD-HPC fluorescence, 1 h; inhibition, % at 8.33 µM; Q9Y4P1; actives 0.51% (n = 340,000); in the data active = inhibition above about 40%
Target sequence (Q9Y4P1 whole entry, looked up): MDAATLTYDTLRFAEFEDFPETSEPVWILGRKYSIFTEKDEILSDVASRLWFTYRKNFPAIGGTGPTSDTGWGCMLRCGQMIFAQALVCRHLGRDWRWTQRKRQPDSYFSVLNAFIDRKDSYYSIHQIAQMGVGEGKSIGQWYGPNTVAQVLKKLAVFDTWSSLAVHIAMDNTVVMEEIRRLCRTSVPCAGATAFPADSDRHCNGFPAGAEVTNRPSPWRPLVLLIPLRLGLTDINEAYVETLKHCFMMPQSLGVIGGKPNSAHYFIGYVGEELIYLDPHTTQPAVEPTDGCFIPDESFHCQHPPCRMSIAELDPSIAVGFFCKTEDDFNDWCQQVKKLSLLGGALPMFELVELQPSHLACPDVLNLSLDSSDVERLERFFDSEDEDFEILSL
UCH37 inh: human UCH37 deubiquitinating enzyme inhibition. purified proteasome/UCH37, Ub-AMC cleavage fluorescence. inhibition, % (no concentration beside the values). Q9Y5K5. actives 0.33% (n = 330,000);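 active = mean inhibition over replicate wells above about 20%, limit read from the data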;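 also: 0% = compound-free wells with enzyme and 100% = wells lacking proteasome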
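Material: Human UCH37 enzyme supplied as purified proteasome complex | Schedule: 30 min preincubation with enzyme, 25 min cleavage at room temperature | Detection: AMC fluorescence 355/460 nm | Measure: % inhibition of Ub-AMC cleavage fluorescence | Controls: Wells without proteasome as full block, compound-free enzyme plus substrate as uninhibited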
ALR H2O2 inh: human ALR oxidase inhibition via reduced H2O2; P55789; purified ALR, DTT oxidation, H2O2 HRP-luminol luminescence; inhibition, % (test concentration not listed); actives 3.8% (n = 290,000);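 active = mean replicate inhibition above about 79%, with every replicate also reaching it, limit read from the data; inconclusive = only one of the two criteria met; inactive = mean below limit and not every replicate reaching it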
Target sequence (P55789 whole entry, looked up): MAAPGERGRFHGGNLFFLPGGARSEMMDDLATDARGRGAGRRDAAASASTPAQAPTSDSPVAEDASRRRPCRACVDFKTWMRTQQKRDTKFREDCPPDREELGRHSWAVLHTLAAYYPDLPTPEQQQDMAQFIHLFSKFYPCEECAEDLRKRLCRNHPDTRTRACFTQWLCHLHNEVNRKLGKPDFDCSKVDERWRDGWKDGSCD
NALP1 yeast inh: NALP1 inhibition; actives 0.61% (n = 280,000); inhibition, % at 10 µM; S. cerevisiae NALP1/ASC/caspase-1 growth, X-gal OD620, 72 h; in the data active = inhibition mostly above about 24%, no sharp cut-off; inactive = mostly below about 32%
Calb FLC: affects C. albicans growth with fluconazole. C. albicans CaCi-2 + fluconazole, Alamar Blue growth, 48 h. growth inhibition, % (test concentration not listed). actives 0.57% (n = 300,000);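 active = growth inhibition above about 58% in most replicates, limit read from the data, passing the limit was not always enough; inconclusive = exactly half the replicates above a set limit; inactive = most replicates below a set limit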;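 also: all wells also contain fluconazole at 8 µg/ml as a sub-toxic cotreatment; 0% = median of DMSO wells and 100% = median of geldanamycin control wells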
Starred values were filed as active, the others as inactive; ? = inconclusive; / = no result given. An excerpt weighted towards active compounds, which were near 4.8% of everything screened.

SMILES	NALP3 yeast inh	ATG4B inhibitor	UCH37 inh	ALR H2O2 inh	NALP1 yeast inh	Calb FLC
COc1ccc(C(CC(=O)N2CCOCC2)c2c(OC)cc(OC)c3ccc(=O)oc23)cc1 (configuration not stated)	4	-17	-17	/	-43	1
CCCc1nc2c(s1)CCc1onc(-c3cccc([N+](=O)[O-])c3)c1-2	19	-8	32*	/	/	-18
CSCC[C@H](NC(=O)N1CCn2c1nc1ccccc12)C(=O)N1CCCCC1	8	8	0	98*	7	-1
CNC(=O)c1ccc(Nc2nnc(-c3ccc(O)cc3)c3ccccc23)cc1	-6	9	-15	30	9	-3
N#Cc1c(SCC(=O)Nc2nccs2)sc2c(O)cc(=O)[nH]c12	14	16	/	99*	17	-2
Cc1sc(Cc2nc(O)cs2)nc1-c1ccccc1	8	-8	/	97*	-7	-8
O=C1CN2C(=Nc3ccc(Br)cc3C2c2ccccc2)CCN1 (configuration not stated)	5	-10	3	0	2	-7
Cc1ccc(NC(=O)NC(=O)CN2CCN(c3ccc(O)cc3)CC2)c(C)c1	13	-8	0	99*	21	-4
CCOC(=O)c1sc(N=Cc2c(O)ccc3ccccc23)cc1C	/	/	7	/	/	/
O=C(CC(Sc1ccc(Br)cc1)C(=O)O)c1ccc(F)cc1 (configuration not stated)	4	1	5	/	-6	3
COc1ccc(OCC(=O)N/N=C(\C)c2ccc(OC)cc2)cc1	13	-8	/	/	4	0
COc1cc(C=NNC(=O)c2cccc([N+](=O)[O-])c2)cc(OC)c1O	/	/	9	/	/	/
Oc1ccc(C(=S)N2CCCCCC2)cc1	5	-1	0	8	8	-4
COc1cc2c(ccc3cc(OC)c(OC)c(O)c32)cc1O	3	-17	4	99*	-4	16
COc1ccc(N2CCN(CCNC(=O)C3CC(=O)N(C4CCCC4)C3)CC2)cc1 (configuration not stated)	8	-16	4	86*	41	4
O=C(O)c1ccccc1/C=N/n1c(C2CCCCC2)n[nH]c1=S	10	7	/	98*	-6	-1
Cc1ccc(NC2CCCN(C(=O)c3ccc(F)cc3)C2)cc1C (configuration not stated)	15	18	0	90*	12	1
CCOC(=O)CN(C(=O)CSc1nnc(CNc2ccc(C)cc2C)o1)c1ccccc1	7	-7	3	96*	16	?
Cc1ccc(NC(=O)CSc2nccc(=O)[nH]2)c(S(=O)(=O)N2CCOCC2)c1	1	5	1	98*	-32	3
CN(C)c1ccc(/C=C(\NC(=O)c2ccccc2)C(=O)NCCCN2CCOCC2)cc1	-9	-4	9	98*	12	-8
O=C1CC(=O)N(CCNc2ncc(C(F)(F)F)cc2Cl)C(=O)N1	-3	10	2	/	-4	-3
CCCn1c(CCC(=O)O)ccc1-c1cccs1	-38	1	-65	99*	7	-3
COc1ccc(-n2nc(C(=O)NCC(=O)NCCC3=CCCCC3)c3ccccc3c2=O)c(OC)c1	2	3	2	7	19	97*
Cc1ccc(NC(=O)c2cccc(C(=O)Nc3ccc(C)cc3C(=O)O)c2)c(C(=O)O)c1	-8	21	12	99*	11	-2
O=C(NN=Cc1ccc(O)cc1)c1cccc(NN=Cc2ccc(O)cc2)c1	/	/	-17	/	/	/
SMILES	NALP3 yeast inh	ATG4B inhibitor	UCH37 inh	ALR H2O2 inh	NALP1 yeast inh	Calb FLC
CCC(C)[C@@H](N)C(=O)NN=Cc1ccc2ncccc2c1 (some centres not stated)	/	/	4	/	/	/
CN(C)c1ccc(NC(=O)CCn2c(=S)oc3ccccc32)cc1	11	11	2	98*	28	6
Cc1ccc(S(=O)(=O)N(Cc2ccc(F)cc2)Cc2ccco2)cc1	1	30	2	0	19	-7
COc1ccccc1NC(=O)c1c(NC(=O)CCC(=O)O)sc2c1CCCCC2	0	8	3	98*	8	5
COc1cc(OC)c2ccc(=O)oc2c1C(CC(=O)N1CCOCC1)c1ccc(N(C)C)cc1 (configuration not stated)	10	-2	2	98*	4	4
COc1ccccc1N(C)S(=O)(=O)c1ccc(C(=O)OCC(=O)Nc2ccc(C(N)=O)cc2)cc1	-3	-7	-2	0	/	/
COc1ccc(C2C(C#N)=C(N=CN3CCN(C)CC3)OC3=C2C(=O)CC(C)(C)C3)cc1OC (configuration not stated)	/	/	6	/	/	/
COc1ccccc1N(C)S(=O)(=O)c1ccc(C(=O)OCC(=O)N(C(C)C)C(C)C)cc1	7	7	2	-40	26*	?
O=C(N/N=C/c1cccnc1)c1cccc(N2CCCC2=O)c1	25	5	/	-10	2	23
CC(=NO)c1ncc(C(F)(F)F)cc1Cl	/	/	5	/	/	/
Cc1cccnc1NC(=O)Nc1ccc(F)cc1	27	0	-1	-11	28*	-16
O=C(N/N=C/c1c(O)ccc2ccccc12)c1cccnc1	11	-15	/	17	23	100*
COc1ccc([N+](=O)[O-])cc1N(CC(=O)N1CCCC1)S(C)(=O)=O	12	0	2	-6	31	23
CCOc1ccccc1C(=O)NC1CC2CCCC(C1)N2Cc1nnnn1Cc1ccco1 (configuration not stated)	2	-2	0	/	5	4
COc1cccc(-c2nnc(SC(C(=O)c3c[nH]c4ccccc34)c3ccccc3)n2C)c1 (configuration not stated)	13	-3	29*	0	24	3
Cn1c(-c2cc(Br)ccc2O)n[nH]c1=S	30	5	3	98*	-4	-6
O=C(NNC1=C(C(=O)C(F)(F)F)CCC1)c1cccc(Cl)c1	5	20	0	25	-9	101*
Cc1ccc(C)n1-c1cc([N+](=O)[O-])ccc1-n1ccnc1	13	3	7	-3	1	-6
CN1/C(=C\C(=O)COC(=O)c2ccc(O)c(O)c2)C(C)(C)c2ccccc21	17	16	-10	99*	0	-1
O=[N+]([O-])c1ccc2c(c1)nc1n2CCSC1	-5	-2	7	/	/	-5
CCOc1ccccc1N(CC(=O)NN=Cc1cc(Br)ccc1OC)S(C)(=O)=O	/	/	3	/	/	/
Cc1cc(C)nc(N=C(NC(=O)C(C)(C)C)Nc2ccccc2)n1	/	/	5	/	/	/
CC(=O)Nc1nc(CC(C)C)cc2c1c(=O)oc1ccccc12	-7	-1	-25	/	28*	32
O=[N+]([O-])c1cccc(NN=Cc2cccc(O)c2O)c1	/	/	4	/	/	/
CCOC(=O)CSc1nc2sc(C)c(C)c2c(=O)n1C	21	-2	4	0	4	4
COc1ccc(NC2CCCN(C(=O)COc3ccc(Cl)cc3C)C2)cc1OC (configuration not stated)	17	-13	5	96*	3	19
COc1ccccc1-n1c(SCC(=O)Nc2ccc(Br)cc2)nc(O)cc1=O	-7	-4	-3	99*	/	-5
COc1cccc(N2CCN(CC(=O)NCc3cccs3)CC2)c1	-7	-4	0	99*	28	-2
C=C1CC(C(=O)N/N=C/c2ccc(O)cc2)C1	-2	1	/	100*	22	-11

Screens as filed in PubChem BioAssay.
